ABHD5 PLIN5 PPI: ABHD5-PLIN5 protein interaction inhibition; Q00G26+Q8WTS1; Split G. princeps luciferase complementation, luminescence, 4 h; inhibition, % at 4 µM; hit rate 0.78% among 360,000;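 active = inhibition above the mean inhibition across every tested compound plus 3 SD, cut at about 22% in these data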;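 also: 0% = DMSO only wells and the 100% control is not disclosed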
Target sequence (Q00G26 whole entry, looked up): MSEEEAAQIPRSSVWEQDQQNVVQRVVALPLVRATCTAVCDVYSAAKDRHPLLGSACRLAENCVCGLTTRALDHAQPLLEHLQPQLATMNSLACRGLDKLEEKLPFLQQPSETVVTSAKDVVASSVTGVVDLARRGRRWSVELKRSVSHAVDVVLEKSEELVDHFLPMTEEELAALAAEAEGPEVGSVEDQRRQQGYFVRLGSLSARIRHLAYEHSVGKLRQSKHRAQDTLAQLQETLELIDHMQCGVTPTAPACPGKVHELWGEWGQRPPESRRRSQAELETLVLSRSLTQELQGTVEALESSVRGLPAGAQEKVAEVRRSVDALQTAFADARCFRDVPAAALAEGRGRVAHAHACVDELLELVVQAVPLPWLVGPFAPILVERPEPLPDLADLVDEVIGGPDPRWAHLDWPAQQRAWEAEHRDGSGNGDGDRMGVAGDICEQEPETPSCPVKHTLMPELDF
Target sequence (Q8WTS1 whole entry, looked up): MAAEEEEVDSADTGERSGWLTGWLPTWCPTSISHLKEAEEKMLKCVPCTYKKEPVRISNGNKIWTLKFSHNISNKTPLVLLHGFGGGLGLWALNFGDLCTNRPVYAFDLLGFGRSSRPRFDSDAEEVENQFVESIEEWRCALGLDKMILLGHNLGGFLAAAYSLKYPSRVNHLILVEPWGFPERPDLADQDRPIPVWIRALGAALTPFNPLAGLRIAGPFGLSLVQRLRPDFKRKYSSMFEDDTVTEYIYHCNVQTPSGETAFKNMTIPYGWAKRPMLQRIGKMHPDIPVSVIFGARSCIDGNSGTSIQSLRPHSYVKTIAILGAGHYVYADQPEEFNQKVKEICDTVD
Beta2AR agonist: agonists of human beta-2 adrenergic receptor inducing internalization; P07550; Am2.2-beta2AR cells, FAP receptor internalization, flow cytometry; hit rate 0.43% among 340,000; response, % (test concentration not listed);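 active = response above a set limit, near 3 SD of response in nonfluorescent compounds, cut at about 42% in these data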
UHRF1 binding: UHRF1 methyl-DNA binding inhibition | UHRF1 binding to methylated oligo, TR-FRET | AID 687016 | hit rate 0.75% among 370,000 | inhibition, % at 4.4 µM | Q96T88; in the data active = inhibition above about 21%;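 also: UHRF1 SRA domain binding a hemimethylated CpG hairpin DNA probe; 0% = median of test compound wells and 100% = reference inhibitor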
MBD2 DNA inh: MBD2-methylated oligo binding inhibition | Q9UBB5 | TR-FRET, MBD2 binding to methylated oligonucleotide | inhibition, % at 4.4 µM | hit rate 0.31% among 370,000; in the data active = inhibition above about 13%
Rin1 Abl inh: inhibitors of human Rin1-Abl protein interaction; P00519+Q13671; TR-FRET Rin1/Abl binding, biochemical; inhibition, % at 7.35 µM; hit rate 0.4% among 360,000; AID 588664; in the data active = inhibition above about 5%, passing the limit was not always enough
Arr AP2 block: human beta-arrestin and AP2 interaction inhibition; FITC-arrestin peptide / GST-AP2 beads, flow cytometry; AP2 beta2 appendage carries R879A mutation; inhibition, % at 10 µM; hit rate 0.31% among 340,000; AID 504490;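 active = inhibition above a set limit, near 3 SD of compounds lacking own fluorescence, cut at about 54% in these data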;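 also: plate controls were DMSO wells for no effect and 5 µM unlabelled arrestin peptide for full effect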
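System: GST-AP2 R879A glutathione beads | Also added: FITC-arrestin peptide, 50 nM | Times: 12 min plus 1 h, RT | Signal: Bead flow cytometry, FITC channel | Buffer or medium: PBS with 0.05% Tween 20 and 0.1% BSA | Read-out basis: Percent drop in bead-associated FITC signal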
Arr AP2 CP1: human beta-arrestin and AP2 interaction inhibition, cherry pick; inhibition, % at 10 µM; hit rate 2% among 1,300; GST-AP2 beads, FITC arrestin peptide binding, flow cytometry; GST-fused beta2-adaptin appendage, R879A mutant; AID 504908; shares compounds with Arr AP2 block;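 active = inhibition above a set limit, roughly 3 SD of non-fluorescent compound noise, cut at about 38% in these data; inactive = inhibition at or below that limit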;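 also: loss of bead fluorescence from 50 nM FITC arrestin peptide bound to appendage; 0% = negative control wells and 100% = excess unlabelled arrestin peptide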
GST-FITC bead: disrupts GST binding to glutathione beads, arrestin-AP2 artifact; shares compounds with Arr AP2 block; GST-fluorescein binding to GSH beads, fluorescence, counter-screen; inhibition, % at 10 µM; hit rate 2% among 1,300;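 active = inhibition above 50%, about 3 SD of the inhibition seen with non-fluorescent compounds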;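 also: fluorescein maleimide labelled GST captured on 4 micron glutathione beads; higher means more loss of bead fluorescence from quenching or blocked binding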
* = called active by the depositor; . = not tested or not shown. A selection: hits, their analogues and other compounds. The true share with any hit is near 2.5%.

SMILES	ABHD5 PLIN5 PPI	Beta2AR agonist	UHRF1 binding	MBD2 DNA inh	Rin1 Abl inh	Arr AP2 block	Arr AP2 CP1	GST-FITC bead
CCOc1ccc(-n2cc(C(=O)N3CCC(C)CC3)c3cc(OC)c(OC)cc3c2=O)cc1	8.4	-6.1	-3.6	-4.5	-0.1	56.3*	-14.9	-14.2
O=C(COC(=O)c1cncc(Br)c1)NCc1ccc(F)cc1	-4.7	-1.2	6.1	-2.4	-0.7	9.9	.	.
CC12CCC(=O)N1C(C(=O)OCC(=O)Nc1ccc(Cl)c(Cl)c1)CS2 (stereo not drawn)	2.9	11.4	-0.2	-0.2	-2.5	-10.4	5.5	-4.9
Cc1ccc(C(=O)NCC(=O)OCc2nc3sc(C)c(C)c3c(=O)[nH]2)cc1	.	.	1.6	-1.8	.	.	.	.
CCOc1ccc(-n2c(SCC(=O)Nc3cccc4ccccc34)nnc2-c2ccncc2)cc1	.	.	-1.6	0.3	.	.	.	.
O=C1CCC[C@H]2C[C@H](NCc3ccc(F)cc3F)CC[C@]23CCCN13	.	.	-0.9	2.0	.	.	.	.
O=C(COC(=O)c1cc(S(=O)(=O)N2CCOCC2)ccc1F)c1ccccc1	-0.1	8.0	16.0	-2.6	0.6	-0.2	.	.
COc1cc(C(=O)OCC(=O)c2c[nH]c3ccccc23)ccc1OCC(=O)N1CCOCC1	9.3	15.1	3.9	-1.6	3.6	10.5	.	.
CCC(=O)Nc1c(C#N)c2nc3ccccc3nc2n1-c1ccccc1C	-13.6	-8.0	-1.5	-0.5	0.1	-9.4	.	.
O=C(N/N=C/c1ccccc1OC(=O)c1ccc2c(c1)OCO2)c1cccc(F)c1	-3.3	-3.6	1.8	-1.3	-6.5	2.6	.	.
CN(c1ccc(F)cc1)S(=O)(=O)c1ccc(Cl)c(C(=O)NCC2(N3CCOCC3)CCCCC2)c1	-5.6	-4.0	-2.9	-3.2	0.8	-2.5	-13.3	-6.2
COc1cccc(NC(=O)CSCc2cc(=O)n3ccsc3n2)c1	11.4	0.4	.	.	3.1	3.3	.	.
CC(=O)c1cc(-c2ccccc2)n(CC(=O)NCc2ccccc2)c1C	.	.	-0.8	-2.2	.	.	.	.
CCCCCCCCNS(=O)(=O)CC1NCc2cc(F)ccc21 (stereo not drawn)	.	.	-7.3	2.0	.	.	.	.
Cn1c2ccccc2c(=O)c2c(=O)n(CCCc3ccccc3)cnc21	.	.	1.5	-2.5	.	.	.	.
Cc1noc(C)c1C(=O)OCC(=O)c1c(N)n(CC(C)C)c(=O)n(C)c1=O	-5.1	3.0	-0.6	2.3	5.6	-3.8	0.9	-8.4
Cc1ccc(CN2CCCCC(NC(=O)c3ccccc3C)C2=O)cc1 (stereo not drawn)	.	.	0.2	2.3	.	.	.	.
O=C(CSc1nc2c(c(=O)[nH]1)CCCC2)N1CCOCC1	.	.	4.6	-0.3	.	.	.	.
Cc1cccc(NC(=O)Cn2nnc(-c3ccccc3F)n2)c1C	.	.	0.1	-0.9	.	.	.	.
CCN(CC)c1ccc(C2C(C(=O)Nc3ccccn3)=C(C)NC3=C2C(=O)CC(C)(C)C3)cc1 (stereo not drawn)	0.4	-14.2	-4.0	-1.4	-2.1	12.3	.	.
COc1ccc(OC)c(S(=O)(=O)N2CCC(C(=O)NCC3COCCO3)CC2)c1 (stereo not drawn)	.	.	0.1	0.8	.	.	.	.
Cc1c(NC(=O)C2CCCN(S(=O)(=O)c3ccc(Cl)s3)C2)c(=O)n(-c2ccccc2)n1C (stereo not drawn)	.	.	2.0	9.6	.	.	.	.
Cc1c(N2C(=O)CSC2c2ccccc2)c(=O)n(-c2ccccc2)n1C (stereo not drawn)	1.4	0.5	2.4	-1.4	2.9	-12.0	.	.
COC(=O)[C@]12C[C@H](CC(=O)N3CCOCC3)C(=O)N(Cc3cccc4ccccc34)C1=C[C@H](C(C)C)O[C@@H]2C1CC1	.	.	0.7	1.2	.	.	.	.
C[C@H](O)[C@@H]1C(=O)N2CCc3c([nH]c4c(-c5ccc6c(c5)OCO6)cccc34)[C@@H]2C[C@@H]1N(C)C(=O)OCc1ccccc1	.	.	-3.0	-4.0	.	.	.	.
O=C(NNc1c2ccccc2nc2ccccc12)c1ccccc1Cl	-0.7	-10.1	-6.6	-3.7	-2.8	-11.2	.	.

Screens from PubChem.
